# In ChEMBL document CHEMBL1208661, “Synthesis, characterization, in vitro and molecular docking studies of new 2,5-dichloro thienyl substituted thiazole derivatives for antimicrobial properties” (2010):
# Calls of active or inactive are those of the source. The rule behind the calls is not given here.
# What was measured:
# Aspergillus fumigatus [1] = experiment: Antifungal activity against Aspergillus fumigatus NCIM 902 after 3 to 4 days by serial plate dilution method; type: functional
# Summary of the method: (§1)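 Sabouraud agar was used (peptone, D-glucose and agar in water, pH 5.7). Plates were lawned with a saline spore suspension and dried at 37 °C for 1 h. Wells were punched in the agar and filled with compound in DMSO, with a DMSO solvent control. Plates were run in triplicate at 37 °C for 3–4 days.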
# Klebsiella pneumoniae = experiment: Antibacterial activity against Klebsiella pneumoniae after 24 hrs by disc diffusion method; type: functional
# Summary of the method: (§2)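 Paper discs (6.25 mm, Whatman No. 1) were dry-heat sterilized at 140 °C for 1 h. Test compounds were made up at different concentrations in dimethylformamide and loaded onto batches of 100 discs, using 1 ml holding 100 times the per-disc amount. Discs were placed in triplicate on nutrient agar seeded with fresh bacteria.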
# Aspergillus flavus [2] = experiment: Antifungal activity against Aspergillus flavus NCIM 524 after 3 to 4 days by serial plate dilution method; type: functional; summary of the method: as §1
# Staphylococcus aureus = experiment: Antibacterial activity against Staphylococcus aureus Smith after 24 hrs by disc diffusion method; type: functional; summary of the method: as §2
# Talaromyces marneffei [3] = experiment: Antifungal activity against recultured Penicillium marneffei after 3 to 4 days by serial plate dilution method; type: functional; summary of the method: as §1
# [4] = tested on: Trichophyton mentagrophytes; experiment: Antifungal activity against recultured Trichophyton mentagrophytes after 3 to 4 days by serial plate dilution method; type: functional; summary of the method: as §1
# Escherichia coli = experiment: Antibacterial activity against Escherichia coli after 24 hrs by disc diffusion method; type: functional; summary of the method: as §2
# Pseudomonas aeruginosa = experiment: Antibacterial activity against Pseudomonas aeruginosa after 24 hrs by disc diffusion method; type: functional; summary of the method: as §2
# [5] = tested on: Trichophyton mentagrophytes; experiment: Antifungal activity against recultured Trichophyton mentagrophytes at 10 ug/ml after 3 to 4 days by serial plate dilution method; type: functional, organism-based; summary of the method: as §1
# Aspergillus fumigatus [6] = experiment: Antifungal activity against Aspergillus fumigatus NCIM 902 at 10 ug/ml after 3 to 4 days by serial plate dilution method; type: functional, organism-based; summary of the method: as §1
# Aspergillus flavus [7] = experiment: Antifungal activity against Aspergillus flavus NCIM 524 at 10 ug/ml after 3 to 4 days by serial plate dilution method; type: functional, organism-based; summary of the method: as §1
# Talaromyces marneffei [8] = experiment: Antifungal activity against recultured Penicillium marneffei at 10 ug/ml after 3 to 4 days by serial plate dilution method; type: functional, organism-based; summary of the method: as §1
MIC (Aspergillus fumigatus [1]),MIC (Klebsiella pneumoniae),MIC (Aspergillus flavus [2]),MIC (Staphylococcus aureus),MIC (Talaromyces marneffei [3]),MIC [4],MIC (Escherichia coli),MIC (Pseudomonas aeruginosa),MIC [5],MIC (Aspergillus fumigatus [6]),MIC (Aspergillus flavus [7]),MIC (Talaromyces marneffei [8]),SMILES
,< 6.25 µg/mL,,< 6.25 µg/mL,,,< 6.25 µg/mL,< 6.25 µg/mL,,,,,CC1(C)S[C@@H]2[C@H](NC(=O)[C@H](N)c3ccccc3)C(=O)N2[C@H]1C(=O)O [AMPICILLIN]
,inactive,,100 µg/mL,,,inactive,inactive,inactive,inactive,inactive,inactive,Fc1ccccc1-c1nc(-c2cc(Cl)sc2Cl)cs1
,100 µg/mL,100 µg/mL,6.25 µg/mL,12.5 µg/mL,12.5 µg/mL,6.25 µg/mL,12.5 µg/mL,,inactive,,,COc1ccccc1-c1nc(-c2cc(Cl)sc2Cl)cs1

# Second part, the molecule before the results:
SMILES,MIC (Aspergillus fumigatus [1]),MIC (Klebsiella pneumoniae),MIC (Aspergillus flavus [2]),MIC (Staphylococcus aureus),MIC (Talaromyces marneffei [3]),MIC [4],MIC (Escherichia coli),MIC (Pseudomonas aeruginosa),MIC [5],MIC (Aspergillus fumigatus [6]),MIC (Aspergillus flavus [7]),MIC (Talaromyces marneffei [8])
Clc1cc(-c2csc(-c3cccc4cccnc34)n2)c(Cl)s1,12.5 µg/mL,6.25 µg/mL,6.25 µg/mL,6.25 µg/mL,6.25 µg/mL,6.25 µg/mL,12.5 µg/mL,12.5 µg/mL,,,,
Nc1nc(-c2cc(Cl)sc2Cl)cs1,6.25 µg/mL,12.5 µg/mL,6.25 µg/mL,6.25 µg/mL,12.5 µg/mL,12.5 µg/mL,6.25 µg/mL,12.5 µg/mL,,,,
C[C@@H]1[C@H](O)[C@@H](C)/C=C/C=C/C=C/C=C/C=C/C=C/C=C/[C@H](O[C@@H]2O[C@H](C)[C@@H](O)[C@H](N)[C@@H]2O)C[C@@H]2O[C@](O)(C[C@@H](O)C[C@@H](O)[C@H](O)CC[C@@H](O)C[C@@H](O)CC(=O)O[C@H]1C)C[C@H](O)[C@H]2C(=O)O [AMPHOTERICIN B],< 6.25 µg/mL,,< 6.25 µg/mL,,< 6.25 µg/mL,< 6.25 µg/mL,,,,,,
Clc1cc(-c2csc(-c3cccnc3)n2)c(Cl)s1,,inactive,,100 µg/mL,,,inactive,100 µg/mL,inactive,inactive,inactive,inactive
